ChEMBL document CHEMBL4706606, “Re-evaluating pretomanid analogues for Chagas disease: Hit-to-lead studies reveal both in vitro and in vivo trypanocidal efficacy” (Eur J Med Chem, 2020)
In brackets after ≈: the same amount, converted by molar mass. Activity calls are given as the source filed them. No cut-off for these calls is given here.

Assays:
Trypanosoma cruzi [1] = assay: Antitrypanosomal activity against bloodstream trypomastigotes form of Trypanosoma cruzi CL Brener infected in BALB/c mouse assessed as reduction of parasite in mouth/nasal region at 50 mg/kg, po qd administered for 5 days starting from day 114 post infection followed by cyclophosphamide induced …; format: functional, organism-based; conditions: time 5.0 day
[2] = Selectivity index, ratio of IC50 for cytotoxicity against rat L6 cells to IC50 for antitrypanosomal activity against Trypanosoma cruzi Tulahuen strain C2C4 amastigotes infected in rat L6 cells
Trypanosoma cruzi [3] = assay: Antitrypanosomal activity against Trypanosoma cruzi Tulahuen strain C2C4 amastigotes infected in rat L6 cells assessed as inhibition of parasite growth incubated for 96 hrs by chlorophenol red-fl-D-galactopyranoside based colorimetric analysis; format: functional, organism-based; conditions: for IC50: Tulahuen strain C2C4, L6, 96 h; for IC90: Tulahuen strain C2C4, L6, time 96 hrs
How it was run: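 Tulahuen strain TcVI T. cruzi expressing β-galactosidase, grown in L6 rat skeletal myoblast host cells. IC50/IC90 growth inhibition. Each value is the mean of ≥2 independent determinations using fresh sample stock.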

[4] = Inhibition of Trypanosoma cruzi Tulahuen C4 strain CYP51 expressed in Escherichia coli by fluorescence based assay
L6 = assay: Cytotoxicity against rat L6 cells assessed as reduction in cell viability incubated for 72 hrs by alamar blue assay; format: ADME, cell-based; conditions: L6, 72 h
Trypanosoma cruzi [5] = assay: Antitrypanosomal activity against bloodstream trypomastigotes form of Trypanosoma cruzi CL Brener infected in BALB/c mouse assessed as reduction of parasite in small intestine at 50 mg/kg, po qd administered for 5 days starting from day 114 post infection followed by cyclophosphamide induced …; format: functional, organism-based; conditions: time 5.0 day
Trypanosoma cruzi [6] = assay: Antitrypanosomal activity against bloodstream trypomastigotes form of Trypanosoma cruzi CL Brener infected in BALB/c mouse assessed as reduction in parasitemia at 50 mg/kg, po administered 5 days after 114 days post infection followed by cyclophosphamide induced immunosuppression on day 143 post infection and measured for 149 days by bioluminescence analysis; format: functional, organism-based; conditions: time 5.0 day
How it was run: (§1)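 Female BALB/c mice, 8 weeks old, ~18 g, 5 per group. Infected i.p. with 10^3 bloodstream trypomastigotes of bioluminescent CL Brener (pTRIX2-RE9h). From day 114 p.i., oral dosing once daily for 5 days: reference drugs at 100 mg/kg in HPMC-SV with 5% DMSO, PEG400 vehicle at 50 mg/kg. Cyclophosphamide 200 mg/kg i.p. on days 135, 139 and 143. Final imaging day 149. Ex vivo organ bioluminescence days 149-151.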

[7] = Cytotoxicity against rat 3T3 cells assessed as reduction in cell viability incubated for 72 hrs by alamar blue assay; format: ADME, cell-based; conditions: NIH3T3, 72 h
[8] = Thermodynamic solubility of compound in PEG400; format: physicochemical
[9] = Selectivity index, ratio of IC50 for cytotoxicity against rat 3T3 cells to IC50 for antitrypanosomal activity against Trypanosoma cruzi Tulahuen strain C2C4 amastigotes infected in rat 3T3 cells; conditions: 3T3 cells
Trypanosoma cruzi [10] = assay: Antitrypanosomal activity against bloodstream trypomastigotes form of Trypanosoma cruzi CL Brener infected in BALB/c mouse assessed as reduction in parasite in caecum at 50 mg/kg, po qd administered for 5 days starting from day 114 post infection followed by cyclophosphamide induced immunosuppression on days 135, 139 and 143 post infection and measured for 149 days by bioluminescence analysis; format: functional, organism-based; conditions: time 5.0 day
How it was run: as §1

Trypanosoma cruzi [11] = assay: Antitrypanosomal activity against Trypanosoma cruzi Tulahuen strain C2C4 amastigotes infected in […] cells assessed as reduction in parasite growth incubated for 48 hrs by chlorophenol red-fl-D-galactopyranoside based colorimetric analysis; format: functional, organism-based; conditions: for IC50: Tulahuen strain C2C4, NIH3T3, 48 h; for IC90: Tulahuen strain C2C4, NIH3T3, time 48 hrs
[12] = Plasma concentration in Swiss mouse at 50 mg/kg, po measured upto 24 hrs by LC-MS/MS analysis
Trypanosoma cruzi [13] = assay: Antitrypanosomal activity against Trypanosoma cruzi Tulahuen strain C2C4 amastigotes infected in […] cells assessed as reduction in parasite growth incubated for 48 hrs by chlorophenol red-fl-D-galactopyranoside based colorimetric analysis relative to control; format: functional
[14] = Kinetic solubility of compound in water sonicated for 15 mins by HPLC analysis
Trypanosoma cruzi [15] = assay: Antitrypanosomal activity against Trypanosoma cruzi Y strain amastigotes infected in U2OS cells assessed as inhibition of parasite growth at 3.3 ug/ml by image-based assay relative to control
[16] = Half life in human liver microsomes incubated for 60 mins
[17] = Metabolic stability in CD-1 mouse liver microsomes assessed as parent compound remaining incubated for 1 hr; format: ADME, Microsome
How it was run: (§2)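 Pooled human or CD-1 mouse liver microsomes at 0.4 mg/mL microsomal protein. Percent parent remaining after 1 h incubation.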

[18] = Kinetic solubility of compound in 0.1M HCl at pH 1 sonicated for 15 mins by HPLC analysis; format: physicochemical; conditions: read-out: Kinetic_solubility
How it was run: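 Solid mixed with 0.1 M HCl to a nominal 2 mM, sonicated 15 min, centrifuged 6 min. Supernatant diluted 2-fold and analysed by HPLC. Kinetic solubility from peak area against a DMSO standard solution.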

[19] = Metabolic stability in human liver microsomes assessed as parent compound remaining incubated for 1 hr; format: ADME, Microsome; conditions: read-out: Stabilty
How it was run: as §2

Trypanosoma cruzi [20] = assay: Antitrypanosomal activity against Trypanosoma cruzi Y strain amastigotes infected in U2OS cells assessed as inhibition of parasite growth at […] by image-based assay relative to control
Trypanosoma cruzi [21] = assay: Antitrypanosomal activity against Trypanosoma cruzi Y strain amastigotes infected in U2OS cells assessed as inhibition of parasite growth at 0.37 ug/ml by image-based assay relative to control
Cytochrome P450 3A4 = Cytochrome P450 3A4 (Homo sapiens, UniProt P08684); assay: Inhibition of CYP3A4 in human liver microsome using testosterone as substrate
Chain of Cytochrome P450 3A4 (P08684 whole entry): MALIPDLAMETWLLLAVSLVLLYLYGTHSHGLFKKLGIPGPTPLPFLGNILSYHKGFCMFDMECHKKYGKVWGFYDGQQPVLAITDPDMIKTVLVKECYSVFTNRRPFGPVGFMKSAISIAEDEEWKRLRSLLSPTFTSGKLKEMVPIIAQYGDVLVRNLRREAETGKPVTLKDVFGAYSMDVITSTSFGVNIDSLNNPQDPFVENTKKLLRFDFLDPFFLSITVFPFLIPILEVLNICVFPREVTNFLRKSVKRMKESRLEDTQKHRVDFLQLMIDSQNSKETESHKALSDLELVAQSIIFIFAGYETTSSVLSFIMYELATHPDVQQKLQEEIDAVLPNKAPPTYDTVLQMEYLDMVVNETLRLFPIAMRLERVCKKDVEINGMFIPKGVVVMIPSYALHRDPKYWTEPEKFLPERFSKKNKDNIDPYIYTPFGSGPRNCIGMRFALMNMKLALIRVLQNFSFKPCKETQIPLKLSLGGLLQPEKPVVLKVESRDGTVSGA

Trypanosoma cruzi [22] = assay: Antitrypanosomal activity against Trypanosoma cruzi amastigotes assessed as inhibition of parasite growth at 10 ug/ml relative to control
Trypanosoma cruzi [23] = assay: (§3) Antitrypanosomal activity against bloodstream trypomastigotes form of Trypanosoma cruzi Tulahuen strain C2C4 infected in Swiss mouse assessed as reduction in parasitemia at 20 mg/kg, po qd administered for 20 days starting from day 8 post infection followed by cyclophosphamide induced immunosuppression on day 10 post infection and measured for 51 days by neubauer haemocytometer based microscopic analysis; format: functional, organism-based; conditions: time 20.0 day
How it was run: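 Same infection (female Swiss mice, 5 x 10⁴ trypomastigotes ip) and 20-day oral course from day 8 p.i. After 10 days' rest, mice with very low or undetectable parasitemia got three cycles of cyclophosphamide, 50 mg/kg ip daily for 4 days then 3 days' rest, starting day 37 p.i. Blood parasitemia checked on days 37, 44, 51 and 58 p.i. by haemocytometer, with PCR detection also used.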

Trypanosoma cruzi [24] = assay: as §3, with “infection” for “infection followed by cyclophosphamide induced immunosuppression on day 10 post infection”, “28” for “51”; format: functional, organism-based; conditions: time 20.0 day
How it was run: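 Female Swiss mice, 5 per group, infected intraperitoneally with 5 x 10⁴ bloodstream trypomastigotes (Tulahuen). Oral dosing once daily for 20 days from day 8 p.i., with the commercial formulation diluted in water for injection. Tail blood (3 μL) taken on days 8 (predose), 9, 12, 14, 16, 19, 21 and 28 p.i., diluted 1:10 in red cell lysis buffer and counted by haemocytometer.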

Trypanosoma cruzi [25] = assay: as §3, with “at 50” for “at 20”, “infection” for “infection followed by cyclophosphamide induced immunosuppression on day 10 post infection”, “for 28” for “for 51”; format: functional, organism-based; conditions: time 20.0 day
How it was run: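 Female Swiss mice, 5 per group, infected i.p. with 5 x 10^4 bloodstream trypomastigotes (Tulahuen). Oral dosing once daily for 20 days from day 8 p.i., vehicle HPMC-SV with 5% DMSO. Tail blood, 3 μL diluted 1:10 in RBC lysis, counted by haemocytometer on days 8–28 p.i.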

Structure (SMILES)	selectivity ratio [2]	IC50 (Trypanosoma cruzi [3]) [µM]	IC90 (Trypanosoma cruzi [3]) [µM]	IC50 [4] [µM]	IC50 (L6) [µM]	IC50 [7] [µM]	selectivity ratio [9]	IC50 (Trypanosoma cruzi [11]) [µM]	IC90 (Trypanosoma cruzi [11]) [µM]	%max (Trypanosoma cruzi [13]) [%]	solubility kinetic at 0.25 h [14] [µg/mL]	also measured
O=[N+]([O-])c1cn2c(n1)OC[C@H](Oc1ccc(OC(F)(F)F)cc1)C2	> 250	0.4	1	> 10	> 100	> 73	> 61	1.2	1.7	99		Activity (Trypanosoma cruzi [1]): Active; Activity (Trypanosoma cruzi [5]): Active; Activity (Trypanosoma cruzi [6]): Active; solubility thermodynamic [8]: 21000 µg/mL (≈ 60800 µM); Activity (Trypanosoma cruzi [10]): Active; concentration at 24 h [12]: 11 µM
CC1(COCc2ccc(OCc3ccccc3)cc2)Cn2cc([N+](=O)[O-])nc2S1(=O)=O (stereo not given)	> 1200	0.083	0.24		> 100						< 0.1	inhibition at 3.3 µg/mL (Trypanosoma cruzi [15]): 59%; half-life at 1 h [16]: 0.417 h
O=[N+]([O-])c1cn2c(n1)OC[C@H](OCC#Cc1ccc(-c3ccc(C(F)(F)F)cc3)cn1)C2				> 10		> 37	> 137	0.27	1.7	95	0.68 (≈ 1.53 µM)	remaining at 1 h [17]: 76%; solubility kinetic at 0.25 h [18]: 7.6 µg/mL (≈ 17.1 µM); remaining at 1 h [19]: 58%
O=[N+]([O-])c1cn2c(n1)OC[C@H](OCc1ccc(-c3ccc(C(F)(F)F)cc3Cl)cn1)C2	75	0.67	2.9		50						1 (≈ 2.2 µM)	solubility kinetic at 0.25 h [18]: 299 µg/mL (≈ 657 µM)
O=[N+]([O-])c1cn2c(n1)OC[C@@H](OCC#Cc1ccc(-c3ccc(C(F)(F)F)cc3)cn1)C2	> 435	0.23	0.59	> 10	> 100	> 37	> 73	0.51	1.7	97	0.33 (≈ 0.743 µM)	inhibition at […] (Trypanosoma cruzi [20]): 48%
O=[N+]([O-])c1cn2c(n1)OC[C@@H](OCC#Cc1ccc(-c3ccc(OC(F)(F)F)cc3)cn1)C2	> 313	0.32	0.99	> 10	> 100	> 37	> 51	0.73	1	99	0.49 (≈ 1.06 µM)	inhibition at 0.37 µg/mL (Trypanosoma cruzi [21]): 44%; half-life at 1 h [16]: > 4.17 h
O=[N+]([O-])c1cn2c(n1)OCC(COc1ccc(-c3ccc(F)cc3)cn1)C2 (stereo not given)	> 4540	0.022	0.19		> 100						1.1 (≈ 2.97 µM)	inhibition at […] (Trypanosoma cruzi [20]): 29%
O=[N+]([O-])c1cn2c(n1)OC[C@@H](OCc1ccc(-c3ccc(C(F)(F)F)cc3Cl)cc1)C2	9.2	3.7	8		34						0.48 (≈ 1.06 µM)	IC50 (Cytochrome P450 3A4): > 20 µM; inhibition at 10 µg/mL (Trypanosoma cruzi [22]): 94%; half-life at 1 h [16]: > 4.17 h; concentration at 24 h [12]: 9.1 µM
O=[N+]([O-])c1nc2n(n1)C[C@H](O)CO2	> 63	1.6	6.3		> 100						8750 (≈ 47000 µM)	inhibition at […] (Trypanosoma cruzi [20]): 58%
O=[N+]([O-])c1cn2c(n1)OC[C@H](OCC#Cc1ccc(-c3ccc(OC(F)(F)F)cc3)cn1)C2				> 10		> 37	> 55	0.67	2.2	94	< 0.1	remaining at 1 h [17]: 74%; solubility kinetic at 0.25 h [18]: 3 µg/mL (≈ 6.52 µM); remaining at 1 h [19]: 68%
CC[C@@H]([C@H](C)O)n1ncn(-c2ccc(N3CCN(c4ccc(OC[C@@H]5CO[C@@](Cn6cncn6)(c6ccc(F)cc6F)C5)cc4)CC3)cc2)c1=O [POSACONAZOLE]				0.052		> 1	> 833	0.0012	0.0049	85		Activity (Trypanosoma cruzi [23]): Active; Activity (Trypanosoma cruzi [24]): Active
CC1(COc2ccc(OC(F)(F)F)cc2)CCn2cc([N+](=O)[O-])nc2O1 (stereo not given)		0.45	0.93						1	100		inhibition at 3.3 µg/mL (Trypanosoma cruzi [15]): 52%; Activity (Trypanosoma cruzi [25]): Active
CC1(COc2ccc(-c3ccc(F)cc3)cn2)CCn2cc([N+](=O)[O-])nc2O1 (stereo not given)												inhibition at 3.3 µg/mL (Trypanosoma cruzi [15]): 50%
